Measurements reported in ChEMBL document CHEMBL1641427, “Arylsulfanyl pyrazolones block mutant SOD1-G93A aggregation. Potential application for the treatment of amyotrophic lateral sclerosis” (Bioorg Med Chem, 2011).
Values after ≈ are worked out from the molar mass of the structure shown.

Columns and labels:
[1] = Inhibition of SOD1 G93A mutant aggregation in rat PC12 cells by cytotoxicity protection assay; type: cell-based; conditions: PC-12
[2] = (§1) Permeability from apical to basolateral side of human Caco2 cells after 2 hrs; type: ADME, cell-based, Caco-2; conditions: Caco-2
Procedure, shortened: (§2)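 Caco-2 cells were seeded on collagen-coated inserts and differentiated for 3 weeks, fed every 2 days. The donor side received 50 μM compound in HBSS with 10 mM HEPES and 1.98 g/L glucose, apical at pH 6.5 and basolateral at pH 7.4, for 2 h. Apical 100 μM Lucifer yellow checked monolayer integrity (<1%/2 h). Papp = dQ/dt/(C0·A), and the ratio is Papp(B→A)/Papp(A→B).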

[3] = (§3) Permeability from basolateral to apical side of human Caco2 cells after 2 hrs; type: ADME, cell-based, Caco-2; conditions: Caco-2; procedure, shortened: as §2
Caco-2 [4] = test: (§4) Ratio of permeability from basolateral to apical side to apical to basolateral side in human Caco2 cells; type: ADME, cell-based; procedure, shortened: as §2
[5] = Intrinsic clearance in mouse microsome by LC-MS/MS analysis in presence of NADPH; type: ADME; conditions: mouse microsomes
[6] = Intrinsic clearance in mouse microsome by LC-MS/MS analysis; type: ADME; conditions: mouse microsomes
[7] = Half life in mouse microsome by LC-MS/MS analysis; type: ADME, microsomes; conditions: for t1/2: microsomes
[8] = Aqueous solubility of the compound; type: physicochemical; conditions: buffer
Procedure, shortened: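 DMSO stock 3-fold serially diluted at 100× final, then diluted into PBS to 1% DMSO final. Incubated 1 h at room temperature, inspected visually for precipitate and read at 450 nm. Solubility limit is the highest concentration neither cloudy nor above background absorbance (visual only for coloured compounds).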

Caco-2 [9] = test: as §1; type: ADME, cell-based; conditions: caco-2, 2 h; procedure, shortened: as §2
Caco-2 [10] = test: as §3; type: ADME, cell-based; conditions: caco-2, 2 h; procedure, shortened: as §2
[11] = as §4; type: ADME, cell-based; conditions: Caco-2; procedure, shortened: as §2
Plasma = test: Half life of the compound in mouse plasma at 5 uM; type: ADME, cell-free
Procedure, shortened: (§5)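 Samples taken at 15 s and at 10, 20, 40 and 60 min, precipitated with acetonitrile containing haloperidol internal standard, then LC-MS/MS. Plasma/PBS response ratio fitted to a first-order exponential (1/Y weighting); T1/2 = ln2/k. PBS half-life from its own exponential fit.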

[12] = Stability of the compound in PBS assessed as compound remaining after 60 mins; type: physicochemical; conditions: read-out: Stability; procedure, shortened: as §5
[13] = Half life in human microsome by LC-MS/MS analysis; type: ADME; conditions: microsomes
[14] = Drug level in Tg6799 mouse brain measured per gram of tissue at 1 mg/kg, ip after 10 mins by LC-MS/MS analysis; type: ADME, organism-based; design: dose 1 mg/kg, route intraperitoneal; conditions: read-out: Drug uptake
Procedure, shortened: (§6)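 Female Tg6799 mice (B6/SJL background), n=3, given 1 mg/kg i.p. in 60% PBS/40% DMSO (100 μL per 10 g) and killed at 10 min. Plasma collected by centrifugation. Brain PBS-perfused via left ventricle, excised, weighed and homogenized in acetonitrile with internal standard. Analyte measured by LC-MS/MS as ratio to internal standard; plasma in μg/mL, brain in μg/g. Brain/plasma ratio computed after μM conversion assuming brain density 1 g/mL. Mean ± SD.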

[15] = Drug level in Tg6799 mouse plasma at 1 mg/kg, ip after 10 mins by LC-MS/MS analysis; type: ADME, organism-based; design: dose 1 mg/kg, route intraperitoneal; conditions: read-out: Drug uptake; procedure, shortened: as §6
[16] = Ratio of drug level in brain to plasma in Tg6799 mouse at 1 mg/kg, ip after 10 mins by LC-MS/MS analysis; type: ADME, organism-based; design: dose 1 mg/kg, route intraperitoneal; procedure, shortened: as §6
[17] = Ratio of AUC of compound to 4-ethylidene-1H-pyrazol-5(4H)-ones in pig brain at 0.50 ug/ml brain extract concentration; type: ADME, tissue-based, Sus scrofa; conditions: in vivo
Procedure, shortened: (§7)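 Brain standards: analyte added to pig brain pieces (300–500 mg) with acetonitrile and internal standard at final 0.05, 0.10, 0.5 and 1.0 μg/mL (1 mL total). Homogenized, then 20 μL aliquot run by LC-MS/MS. Analyte/internal standard response taken. Triplicate.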

[18] = Ratio of AUC of compound to 4-ethylidene-1H-pyrazol-5(4H)-ones in pig brain at 1 ug/ml brain extract concentration; type: ADME, tissue-based, Sus scrofa; conditions: in vivo; procedure, shortened: as §7
Mus musculus [19] = test: Plasma area ratio in Tg6799 mouse at 1 mg/kg, ip after 10 mins by LC-MS/MS analysis; type: ADME, organism-based; design: dose 1 mg/kg, route intraperitoneal; conditions: in vivo; procedure, shortened: as §6
Mus musculus [20] = test: Brain area ratio in Tg6799 mouse at 1 mg/kg, ip after 10 mins by LC-MS/MS analysis; type: ADME, organism-based; design: dose 1 mg/kg, route intraperitoneal; conditions: in vivo; procedure, shortened: as §6
Brain = test: Effect of compound on Tg6799 mouse brain weight at 1 mg/kg, ip after 10 mins; type: ADME, organism-based; design: dose 1 mg/kg, route intraperitoneal; conditions: in vivo
[21] = Ratio of AUC of compound to 4-ethylidene-1H-pyrazol-5(4H)-ones in pig brain at 0.10 ug/ml brain extract concentration; type: ADME, tissue-based, Sus scrofa; conditions: in vivo; procedure, shortened: as §7
[22] = Ratio of AUC of compound to 4-ethylidene-1H-pyrazol-5(4H)-ones in pig brain at 0.05 ug/ml brain extract concentration; type: ADME, tissue-based, Sus scrofa; conditions: in vivo; procedure, shortened: as §7
Plasma (Homo sapiens) [23] = test: Ratio of AUC of compound to 4-ethylidene-1H-pyrazol-5(4H)-ones in human serum at 0.50 ug/ml plasma concentration
Plasma (Homo sapiens) [24] = test: Ratio of AUC of compound to 4-ethylidene-1H-pyrazol-5(4H)-ones in human serum at 0.05 ug/ml plasma concentration
Plasma (Homo sapiens) [25] = test: Ratio of AUC of compound to 4-ethylidene-1H-pyrazol-5(4H)-ones in human serum at 0.10 ug/ml plasma concentration
Plasma (Homo sapiens) [26] = test: Ratio of AUC of compound to 4-ethylidene-1H-pyrazol-5(4H)-ones in human serum at 0.01 ug/ml plasma concentration

Row | Structure (SMILES) | EC50 [1] | further results
1 | O=c1cc(CSc2cccc(Cl)c2)[nH][nH]1 | 1.11 µM | 
2 | O=C1/C(=C\c2ccc(-c3cccc(C(F)(F)F)c3)o2)C(CSc2ccccc2)=NN1c1ccccc1 | 35 µM | 
3 | O=C1NN=C(CSc2ccccc2)/C1=C/c1ccccc1 | > 32 µM | 
4 | Cn1[nH]c(CSc2ccc(Cl)cc2)cc1=O | 5.4 µM | 
5 | O=c1cc(CSc2ccc(Cl)c(Cl)c2)[nH][nH]1 | 1.89 µM | 
6 | Cc1ccc(SCC2=NN(c3ccccc3)C(=O)/C2=C\c2ccc(-c3cccc(C(F)(F)F)c3)o2)cc1 | 4.1 µM | 
7 | COc1ccc(SCc2cc(=O)[nH][nH]2)cc1 | 1.81 µM | 
8 | O=c1cc(CSc2ccccc2)[nH][nH]1 | 10.1 µM | 
9 | Cc1cc(C)nc(-n2[nH]c(CSc3nnc(C)s3)cc2=O)n1 | 6.7 µM | 
10 | Cc1nnc(SCc2cc(=O)[nH][nH]2)s1 | 16 µM | 
11 | Cc1nnc(SCc2cc(=O)n(-c3nc4ccccc4s3)[nH]2)s1 | 44 µM | 
12 | O=c1cc(CSc2c(Cl)cccc2Cl)[nH][nH]1 | 0.95 µM | 
13 | Cc1cc(SCC2=NNC(=O)/C2=C\N(C)C)c(C)cc1Cl | 5.3 µM | 
14 | CNC(=C[N+](=O)[O-])NCCSCc1ccc(CN(C)C)o1 [RANITIDINE] |  | Papp A→B at 2 h [2]: 0.6 ×10⁻⁶ cm/s; Papp B→A at 2 h [3]: 0.6 ×10⁻⁶ cm/s; Ratio (Caco-2 [4]): 1
15 | O=c1cc(CSc2ccc(Br)cc2)[nH][nH]1 | 1.8 µM | 
16 | Cc1ccc(SCC2=NN(c3ccccc3)C(=O)/C2=C\C2=NCN=C2c2ccccc2)cc1 | 10 µM | 
17 | O=c1cc(CSc2ccc([N+](=O)[O-])cc2)[nH][nH]1 | 2.4 µM | 

Row | Structure (SMILES) | EC50 [1] | further results
18 | O=c1cc(CSc2ccc(-c3ccccc3)cc2)[nH][nH]1 | 4.06 µM | 
19 | O=c1cc(CSc2ccc(F)cc2)[nH][nH]1 | 3.44 µM | 
20 | Cc1cc(SCC2=NNC(=O)/C2=C\N(C)C)c(Cl)cc1Cl | 0.9 µM | CLint scaled [5]: 924 mL/min/kg; CLint scaled [6]: 135 mL/min/kg; half-life ([7]; mouse microsomes): 4 min
21 | O=c1cc(CSc2ccccc2Cl)[nH][nH]1 | 3.05 µM | 
22 | Cc1cc(SCc2cc(=O)[nH][nH]2)c(Cl)cc1Cl | 0.55 µM | solubility [8]: 56 µM (≈ 16.2 µg/mL); Papp (Caco-2 [9]): 4.7 ×10⁻⁶ cm/s; Papp (Caco-2 [10]): 0.46 ×10⁻⁶ cm/s; efflux ratio [11]: 0.1; t1/2 (Plasma): 16 min; remaining at 1 h [12]: 100%; t1/2 [13]: 39 min; t1/2 [7]: 13 min
23 | Cc1ccc(SCc2cc(=O)n(-c3nc(C)cc(C)n3)[nH]2)cc1 | 3.5 µM | 
24 | CC(=O)CC(c1ccccc1)c1c(O)c2ccccc2oc1=O (centres undefined) [WARFARIN] |  | CLint scaled [6]: 6 mL/min/kg
25 | O=c1cc(CSc2nnnn2-c2ccccc2)[nH]n1-c1ccccc1 | 6.6 µM | 
26 | O=c1cc(CSc2ccc(Cl)cc2)[nH][nH]1 | 1.93 µM | 
27 | O=C1ON=C(CSc2ccccc2)/C1=C/c1ccccc1 | 165 µM | 
28 | O=c1cc(CSc2ccc(Cl)cc2)[nH]n1-c1ccccc1 | 3.46 µM | 
29 | O=c1cc(CSc2cc(Cl)cc(Cl)c2)[nH][nH]1 | 0.17 µM | 
30 | O=c1cc(CSc2ccccn2)[nH][nH]1 | 46 µM | 
31 | Cc1ccc(SCc2cc(=O)[nH][nH]2)cc1 | 2 µM | 
32 | O=c1cc(CSc2ccc(Cl)cc2Cl)[nH][nH]1 | 1.15 µM | 
33 | Cc1cc(SCc2cc(=O)[nH][nH]2)c(C)cc1Cl | 0.4 µM | CLint scaled [5]: 242 mL/min/kg; concentration at 10 min [14]: 360 ng/g; concentration at 10 min [15]: 1960 ng/mL; Ratio [16]: 0.19; Ratio AUC [17]: 1.11; Ratio AUC [18]: 2.48; Ratio (Mus musculus [19]): 0; Ratio (Mus musculus [20]): 0; Activity (Brain): 0.399 g; Ratio AUC [21]: 0.268; Ratio AUC [22]: 0.148; CLint scaled [6]: 63 mL/min/kg; t1/2 [7]: 15 min; Ratio AUC (Plasma (Homo sapiens) [23]): 1.58; Ratio AUC (Plasma (Homo sapiens) [24]): 0.304; Ratio AUC (Plasma (Homo sapiens) [25]): 0.637; Ratio AUC (Plasma (Homo sapiens) [26]): 0.068
34 | CC(C)(C)c1ccc(SCc2cc(=O)[nH][nH]2)cc1 | 2.31 µM | 
